The values below come from ChEMBL document CHEMBL1828624, “Synthesis and antioxidant activity of oxazolyl/thiazolylsulfonylmethyl pyrazoles and isoxazoles” (Eur J Med Chem, 2011).

Structures are written as SMILES. Converted amounts (≈) assume the structure as drawn. The source made the active and inactive calls. The calls are words filed in the database; no cut-off is given here.

Type in all cases: functional
The nature of assay [1]: Antioxidant activity assessed as nitric oxide scavenging activity at 75 ug/ml after 150 mins by Griess method relative to control. Summed up: (§1)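 NO was generated from sodium nitroprusside (10 mM) in phosphate buffer saline (0.2 M, pH 7.4). Compounds were added at […] and incubated 150 min at 25 °C. Percent scavenging was calculated from control (all reagents minus compound) and sample absorbances. Run in triplicate.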
In general terms: The Griess reaction detects nitrite, a stable product of nitric oxide.

Assay [2] has as its system Radical scavenging activity. The assay can be described thus: Antioxidant activity assessed as DPPH free radical scavenging activity at 50 ug/ml after 30 mins by spectrophotometric analysis relative to control. Summed up:
(§2)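 Compounds in methanol at […] were mixed with 0.004% (w/v) methanolic DPPH. After 30 min at room temperature, absorbance was read at 517 nm against a blank. Percent inhibition was calculated from control (all reagents minus compound) and sample absorbances. Run in triplicate.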
On the technique in general: The DPPH test is a chemical assay of radical scavenging.

For assay [3], the system named is Radical scavenging activity. The assay can be described thus: Antioxidant activity assessed as DPPH free radical scavenging activity at 100 ug/ml after 30 mins by spectrophotometric analysis relative to control. Summed up:
as §2

Assay [4] in a line: Antioxidant activity assessed as hydrogen peroxide scavenging activity at 75 ug/ml relative to control.
In assay [5] the test system is Radical scavenging activity. Briefly: Antioxidant activity assessed as DPPH free radical scavenging activity after 30 mins by spectrophotometric analysis. In a few lines:
as §2

A short description of assay [6]: Antioxidant activity assessed as hydrogen peroxide scavenging activity at 50 ug/ml relative to control.
Assay [7] in a line: Antioxidant activity assessed as nitric oxide scavenging activity at 100 ug/ml after 150 mins by Griess method relative to control. In a few lines: as §1
The nature of assay [8]: Antioxidant activity assessed as nitric oxide scavenging activity at 50 ug/ml after 150 mins by Griess method relative to control. In a few lines:
as §1

The nature of assay [9]: Antioxidant activity assessed as hydrogen peroxide scavenging activity at 100 ug/ml relative to control.
Assay [10] deals with Radical scavenging activity. The assay can be described thus: Antioxidant activity assessed as DPPH free radical scavenging activity at 75 ug/ml after 30 mins by spectrophotometric analysis relative to control. Summed up:
as §2

`O=S(=O)(CC1=NCCO1)c1c(-c2ccc(Cl)cc2)nn(-c2ccccc2)c1-c1ccc(Cl)cc1`: the outcome in assay [1], in [4], in assay [6], in [7], in [8] and in assay [9] was inactive. Also, the inhibition result in assay [2], in [3] and in assay [10] was “inactive” each time. In addition, the IC50 entry in [5] is “Not Active”.
For `O=S(=O)(CC1=NCCO1)c1n[nH]cc1-c1ccccc1`, the Activity in assay [1] was found to be 54.7%; in [4], 55.6%; in [6], 53.3%; in assay [7], 57.5%; in [8] it was 50.6%; in assay [9] it was 58.5%. In addition, the results for the inhibition in [2], in assay [3] and in assay [10] were 50.1%, 60.8% and 54.3%, respectively. Further, the IC50 in assay [5] came to 82.26 µg/mL (≈ 282 µM).
Take `O=S(=O)(CC1=NCCO1)C1=NNCC1c1ccccc1` (stereo not given): the outcome in assay [1], in [4], in [6], in assay [7], in assay [8] and in [9] was inactive. Besides, the inhibition result in assay [2], in [3] and in assay [10] was “inactive” throughout. The half-maximal inhibitory concentration (IC50) result in assay [5] is recorded as “Not Active”.
As to `O=S(=O)(CC1=NCCO1)C1C(c2ccc(Cl)cc2)=NN(c2ccccc2)C1c1ccc(Cl)cc1` (stereo not given), the outcome in assay [1], in assay [4], in assay [6], in [7], in [8] and in assay [9] was inactive. In addition, the inhibition entry in assay [2], in assay [3] and in assay [10] was “inactive” in each case. Besides, the IC50 entry in assay [5] is “Not Active”.
In the case of `O=S(=O)(CC1=NCCS1)c1c(-c2ccccc2)nn(-c2ccccc2)c1-c1ccccc1`, the outcome in [1], in assay [4], in [6], in assay [7], in assay [8] and in assay [9] was inactive. The inhibition entry in assay [2], in assay [3] and in [10] was “inactive” each time. Further, the IC50 entry in assay [5] is given as “Not Active”.
On to `Cc1ccc(-c2c[nH]nc2S(=O)(=O)CC2=NCCS2)cc1`, for which the result in [1], in [4], in [6], in assay [7], in assay [8] and in assay [9] was inactive. The inhibition entry in assay [2], in assay [3] and in assay [10] was “inactive” in each case. In assay [5], the half-inhibitory concentration (IC50) result is “Not Active”.
As for `O=S(=O)(CC1=NCCS1)C1=NNCC1c1ccccc1` (stereo not given), the outcome in assay [1], in assay [4], in [6], in [7], in [8] and in assay [9] was inactive. Further, the inhibition result in assay [2], in assay [3] and in assay [10] was “inactive” each time. Further, the 50% inhibitory concentration (IC50) entry in [5] is “Not Active”.
With `O=S(=O)(CC1=NCCS1)C1C(c2ccccc2)=NN(c2ccccc2)C1c1ccccc1` (stereo not given), the result in assay [1], in assay [4], in assay [6], in assay [7], in assay [8] and in assay [9] was inactive. Also, the inhibition entry in [2], in [3] and in [10] was “inactive” in each case. Moreover, the IC50 result in assay [5] was “Not Active”.
On to `COc1ccc(C2=NOC(c3ccc(C)cc3)C2S(=O)(=O)CC2=NCCO2)cc1` (stereo not given), for which the Activity amounted to 65.9% in assay [1]; 66.6% in assay [4]; 65.9% in [6]; 71.2% in assay [7]; 61.9% in assay [8]; 70.9% in assay [9]. Also, the values for the inhibition in [2], in assay [3] and in [10] were 58.1%, 66.5% and 63.3%, respectively. In [5], the concentration for half-maximal inhibition (IC50) is 75.16 µg/mL (≈ 181 µM).
Regarding `O=S(=O)(CC1=NCCS1)C1C(c2ccccc2)=NOC1c1ccccc1` (stereo not given), the outcome in [1], in assay [4], in assay [6], in assay [7], in assay [8] and in [9] was inactive. Besides, the inhibition entry in assay [2], in [3] and in [10] was “inactive” throughout. In addition, the IC50 result in assay [5] is “Not Active”.
Regarding `Cc1ccc(-c2c[nH]nc2S(=O)(=O)CC2=NCCO2)cc1`, the Activity is 63.5% in assay [1]; 62% in assay [4]; 60.7% in [6]; 65.2% in assay [7]; 59.4% in assay [8]; 65.5% in assay [9]. The figures for the inhibition in assay [2], in assay [3] and in assay [10] were 59.8%, 69% and 63.7%, respectively. Further, in assay [5], the IC50 turned out to be 72.51 µg/mL (≈ 237 µM).
Regarding `O=S(=O)(CC1=NCCO1)C1=NNCC1c1ccc(Cl)cc1` (stereo not given), the result in [1], in [4], in assay [6], in [7], in [8] and in assay [9] was inactive. In addition, the inhibition result in assay [2], in assay [3] and in assay [10] was “inactive” each time. Besides, in assay [5], the IC50 result is recorded as “Not Active”.
Turning to `O=S(=O)(CC1=NCCO1)c1c(-c2ccccc2)nn(-c2ccccc2)c1-c1ccccc1`, the Activity in assay [1] turned out to be 59%; in assay [4], 57.2%; in assay [6], 55.6%; in [7], 63.5%; in [8], 54.5%; in [9] it was 59.1%. Further, the results for the inhibition in assay [2], in [3] and in [10] were 51.9%, 60.6% and 56.6%, respectively. Besides, the half-maximal inhibitory concentration (IC50) in assay [5] stood at 82.48 µg/mL (≈ 186 µM).
Turning to `COc1ccc(C2=NOC(c3ccc(C)cc3)C2S(=O)(=O)CC2=NCCS2)cc1` (stereo not given), the Activity worked out at 54.1% in [1]; 49.7% in [4]; 47.5% in assay [6]; 59.6% in assay [7]; 48.6% in assay [8]; 52.6% in [9]. Besides, the inhibition in assay [2] was determined as 46.8%; in [3], 58.6%; in [10], 50.6%. In addition, in assay [5], the half-maximal inhibitory concentration (IC50) was 85.38 µg/mL (≈ 198 µM).
In the case of `O=C1O[C@H]([C@@H](O)CO)C(O)=C1O` [ASCORBIC ACID], the Activity came out at 81.5% in assay [1]; 79.3% in assay [4]; 77.7% in [6]; 82.8% in assay [7]; 78.2% in assay [8]; 83.2% in [9]. The inhibition came out at 77.2% in [2], 83.8% in [3] and 81% in assay [10]. Further, the IC50 in assay [5] is 59.65 µg/mL (≈ 339 µM).
As to `O=S(=O)(CC1=NCCS1)C1C(c2ccc(Cl)cc2)=NOC1c1ccc(Cl)cc1` (stereo not given), the outcome in [1], in assay [4], in [6], in assay [7], in [8] and in [9] was inactive. In addition, the inhibition entry in [2], in assay [3] and in assay [10] was “inactive” each time. In addition, the IC50 entry in assay [5] is reported as “Not Active”.
Take `O=S(=O)(CC1=NCCS1)c1n[nH]cc1-c1ccccc1`: the outcome in assay [1], in [4], in assay [6], in [7], in assay [8] and in assay [9] was inactive. In addition, the inhibition result in assay [2], in assay [3] and in [10] was “inactive” in each case. The 50% inhibitory concentration (IC50) result in assay [5] is on record as “Not Active”.

The term inhibition denotes how much of the control response was suppressed. In general, IC50 refers to the concentration that gives 50% inhibition.
